According to ChEMBL document CHEMBL3352716 (ACS Med Chem Lett, 2014):

Tests used:
MGC-803 = assay: Antiproliferative activity against human MGC803 cells assessed as growth inhibition after 72 hrs by MTT assay; assay type: functional, cell-based; details: MGC-803, 72 h
In short: (§1)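 MTT proliferation assay on human K562 leukaemia, MCF-7 breast adenocarcinoma, Bel-7402 hepatocellular carcinoma and MGC-803 gastric cancer cells. Drug exposure 72 h. IC50 is the concentration inhibiting 50% of cell growth. Means ± SD, n = 3.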

[1] = Antiproliferative activity against human Bel7402 cells assessed as growth inhibition after 72 hrs by MTT assay; assay type: functional, cell-based; details: Bel-7402, 72 h; in short: as §1
MCF7 = assay: Antiproliferative activity against human MCF7 cells assessed as growth inhibition after 72 hrs by MTT assay; assay type: functional, cell-based; details: MCF7, 72 h; in short: as §1
K562 = assay: Antiproliferative activity against human K562 cells assessed as growth inhibition after 72 hrs by MTT assay; assay type: functional, cell-based; details: K562, 72 h; in short: as §1
[2] = Anticancer activity against ABCB1-overexpressing human SW620/AD300 cells by MTT assay; assay type: functional, cell-based; details: SW-620
In short: (§2)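 MTT cytotoxicity run on paired parental and transporter-overexpressing lines: SW620 vs ABCB1-overexpressing SW620/AD300, and NCI-H460 vs ABCG2-overexpressing NCI-H460/MX20. IC50 is the concentration inhibiting 50% of cell growth. Concentrations tested up to 100 μM.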

[3] = Cell cycle arrest in human Bel7402 cells assessed as cells at S phase at 0.25 uM after 48 hrs by propidium iodide staining-based flow cytometric analysis (reference value: 40.82%); assay type: functional; details: Bel-7402
Bel-7402 [4] = assay: Induction of apoptosis in human Bel7402 cells assessed as early apoptotic cells after 48 hrs at 0.25 uM by Annexin V/propidium iodide staining-based flow cytometric analysis (reference value: 0.64%); assay type: functional
Bel-7402 [5] = assay: Induction of apoptosis in human Bel7402 cells assessed as late apoptotic cells after 48 hrs at 0.25 uM by Annexin V/propidium iodide staining-based flow cytometric analysis (reference value: 5.21%); assay type: functional
[6] = Cell cycle arrest in human Bel7402 cells assessed as cells at G1 phase at 0.25 uM after 48 hrs by propidium iodide staining-based flow cytometric analysis (reference value: 39.66%); assay type: functional; details: Bel-7402
Bel-7402 [7] = assay: Induction of apoptosis in human Bel7402 cells assessed as viable cells after 48 hrs at 0.125 uM by Annexin V/propidium iodide staining-based flow cytometric analysis (reference value: 92.80%); assay type: functional; details: Bel-7402, 48 h, read-out: Activity
Bel-7402 [8] = assay: Induction of apoptosis in human Bel7402 cells after 48 hrs by Annexin V/propidium iodide staining-based flow cytometric analysis; assay type: functional, cell-based
[9] = Cell cycle arrest in human Bel7402 cells assessed as cells at G2 phase at 0.25 uM after 48 hrs by propidium iodide staining-based flow cytometric analysis (reference value: 19.52%); assay type: functional; details: Bel-7402
[10] = Cell cycle arrest in human Bel7402 cells assessed as cells at G2 phase at 0.125 uM after 48 hrs by propidium iodide staining-based flow cytometric analysis (reference value: 19.52%); assay type: functional; details: Bel-7402
[11] = Anticancer activity against ABCG2-overexpressing human NCI-H460/MX20 cells by MTT assay; assay type: functional, cell-based; in short: as §2
[12] = Cell cycle arrest in human Bel7402 cells assessed as cells at G2 phase at 0.5 uM after 48 hrs by propidium iodide staining-based flow cytometric analysis (reference value: 19.52%); assay type: functional; details: Bel-7402
Bel-7402 [13] = assay: Selectivity index, ratio of IC50 for human L02 cells to ratio of IC50 for human Bel-7402 cells; assay type: functional
In short: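 Selectivity index is IC50 on normal L-02 liver cells divided by IC50 on Bel-7402 tumour cells. Both IC50 values come from MTT survival curves after 72 h exposure.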

NCI-H460 = assay: Anticancer activity against human NCI-H460 cells by MTT assay; assay type: functional, cell-based; in short: as §2
[14] = Cell cycle arrest in human Bel7402 cells assessed as cells at G1 phase at 0.125 uM after 48 hrs by propidium iodide staining-based flow cytometric analysis (reference value: 39.66%); assay type: functional; details: Bel-7402
Bel-7402 [15] = assay: Induction of apoptosis in human Bel7402 cells assessed as viable cells after 48 hrs at 0.25 uM by Annexin V/propidium iodide staining-based flow cytometric analysis (reference value: 92.80%); assay type: functional; details: Bel-7402, 48 h, read-out: Activity
[16] = Cell cycle arrest in human Bel7402 cells assessed as cells at S phase at 0.125 uM after 48 hrs by propidium iodide staining-based flow cytometric analysis (reference value: 40.82%); assay type: functional; details: Bel-7402
Bel-7402 [17] = assay: Induction of apoptosis in human Bel7402 cells assessed as late apoptotic cells after 48 hrs at 0.5 uM by Annexin V/propidium iodide staining-based flow cytometric analysis (reference value: 5.21%); assay type: functional
Bel-7402 [18] = assay: Induction of apoptosis in human Bel7402 cells assessed as viable cells after 48 hrs at 0.5 uM by Annexin V/propidium iodide staining-based flow cytometric analysis (reference value: 92.80%); assay type: functional; details: Bel-7402, 48 h, read-out: Activity
Bel-7402 [19] = assay: Induction of apoptosis in human Bel7402 cells assessed as necrotic cells after 48 hrs at 0.25 uM by Annexin V/propidium iodide staining-based flow cytometric analysis (reference value: 1.99%); assay type: functional
Bel-7402 [20] = assay: Induction of apoptosis in human Bel7402 cells assessed as necrotic cells after 48 hrs at 0.125 uM by Annexin V/propidium iodide staining-based flow cytometric analysis (reference value: 1.99%); assay type: functional
[21] = Anticancer activity against human Bel7402 cells assessed as growth inhibition by MTT assay; assay type: functional, cell-based; details: Bel-7402
In short: (§3)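 Toxicity compared on human normal liver L-02 cells and human liver cancer Bel-7402 cells run side by side. Survival curves by MTT after 72 h treatment. IC50 is the concentration inhibiting 50% of cell growth.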

[22] = Cell cycle arrest in human Bel7402 cells assessed as cells at S phase at 0.5 uM after 48 hrs by propidium iodide staining-based flow cytometric analysis (reference value: 40.82%); assay type: functional; details: Bel-7402
Bel-7402 [23] = assay: Induction of apoptosis in human Bel7402 cells assessed as necrotic cells after 48 hrs at 0.5 uM by Annexin V/propidium iodide staining-based flow cytometric analysis (reference value: 1.99%); assay type: functional
[24] = Cell cycle arrest in human Bel7402 cells assessed as cells at G1 phase at 0.5 uM after 48 hrs by propidium iodide staining-based flow cytometric analysis (reference value: 39.66%); assay type: functional; details: Bel-7402
Bel-7402 [25] = assay: Induction of apoptosis in human Bel7402 cells assessed as early apoptotic cells after 48 hrs at 0.125 uM by Annexin V/propidium iodide staining-based flow cytometric analysis (reference value: 0.64%); assay type: functional
SW-620 = assay: Anticancer activity against human SW620 cells by MTT assay; assay type: functional, cell-based; in short: as §2
Bel-7402 [26] = assay: Induction of apoptosis in human Bel7402 cells assessed as late apoptotic cells after 48 hrs at 0.125 uM by Annexin V/propidium iodide staining-based flow cytometric analysis (reference value: 5.21%); assay type: functional
[27] = Cytotoxicity against human L02 cells by MTT assay; assay type: cell-based; in short: as §3
Bel-7402 [28] = assay: Induction of apoptosis in human Bel7402 cells assessed as early apoptotic cells after 48 hrs at 0.5 uM by Annexin V/propidium iodide staining-based flow cytometric analysis (reference value: 0.64%); assay type: functional

For C=C1C(=O)[C@]23[C@H](OC(=O)c4ccc(N(CCCl)CCCl)cc4)[C@H]1CC[C@H]2[C@@]12CO[C@@]3(O)[C@@H](O)[C@@H]1C(C)(C)CC[C@@H]2OC(C)=O, the IC50 (MGC-803) was 3760 nM, the IC50 [1] was 2410 nM and the IC50 (MCF7) was 910 nM. It also gave an IC50 (K562) of 1350 nM.

C=C1C(=O)[C@]23[C@H](OC(=O)CCC(=O)N[C@@H](Cc4ccc(N(CCCl)CCCl)cc4)C(=O)OC)[C@H]1CC[C@H]2[C@@]12CO[C@@]3(O)[C@@H](O)[C@@H]1C(C)(C)CCC2=O showed an IC50 (MGC-803) of 3390 nM, an IC50 [1] of 1410 nM and an IC50 (MCF7) of 2880 nM. It also gave an IC50 (K562) of 1660 nM.

In the case of C=C1C(=O)[C@]23[C@H](OC(=O)[C@H](Cc4ccc(N(CCCl)CCCl)cc4)NC(=O)OC(C)(C)C)[C@H]1CC[C@H]2[C@@]12CO[C@@]3(O)[C@@H](O)[C@@H]1C(C)(C)CC[C@@H]2O, the IC50 (MGC-803) is reported as 6720 nM, the IC50 [1] is reported as 2360 nM and the IC50 (MCF7) is reported as 3220 nM. For the same molecule, the IC50 (K562) was 1410 nM.

With C=C1C(=O)[C@]23[C@H](OC(=O)CCCc4ccc(N(CCCl)CCCl)cc4)[C@H]1CC[C@H]2[C@@]12CO[C@@]3(O)[C@@H](O)[C@@H]1C(C)(C)CCC2=O the IC50 (MGC-803) was 3950 nM, the IC50 [1] was 2530 nM and the IC50 (MCF7) was 2250 nM. The IC50 (K562) was 2370 nM.

In the case of C=C1C(=O)[C@]23[C@H](OC(=O)[C@H](Cc4ccc(N(CCCl)CCCl)cc4)NC=O)[C@H]1CC[C@H]2[C@@]12CO[C@@]3(O)[C@@H](O)[C@@H]1C(C)(C)CC[C@@H]2O, the IC50 (MGC-803) is reported as 7100 nM, the IC50 [1] is reported as 3840 nM and the IC50 (MCF7) is reported as 14600 nM. The IC50 (K562) was 7030 nM.

In the case of C=C1C(=O)[C@]23[C@H](OC(=O)CCCc4ccc(N(CCCl)CCCl)cc4)[C@H]1CC[C@H]2[C@@]12CO[C@@]3(O)[C@@H](O)[C@@H]1C(C)(C)CC[C@@H]2OC(C)=O, the IC50 (MGC-803) is reported as 2250 nM, the IC50 [1] is reported as 1370 nM and the IC50 (MCF7) is reported as 790 nM. It also gave an IC50 (K562) of 1100 nM.

With C=C1C(=O)[C@]23[C@H](OC(=O)c4ccc(N(CCCl)CCCl)cc4)[C@H]1CC[C@H]2[C@@]12CO[C@@]3(O)[C@@H](O)[C@@H]1C(C)(C)CC[C@@H]2O the IC50 [2] was 1860 nM, the IC50 (MGC-803) was 1090 nM and the Activity [3] was 44.8%. It also gave an Activity (Bel-7402 [4]) of 3.14%, an Activity (Bel-7402 [5]) of 19.85% and an IC50 [1] of 500 nM. For the same molecule, the IC50 (MCF7) was 680 nM, the Activity [6] was 45.2% and the viability at 0.125 µM (Bel-7402 [7]) was 87.1%. The Activity (Bel-7402 [8]) was “Dose-dependent effect”, the Activity [9] was 9.98% and the Activity [10] was 13%. The IC50 [11] was 2910 nM, the Activity [12] was 4.46% and the “Ratio IC50” value (Bel-7402 [13]) was 8.06. It also gave an IC50 (NCI-H460) of 2350 nM, an Activity [14] of 45.6% and a viability at 0.25 µM (Bel-7402 [15]) of 75.8%. For the same molecule, the Activity [16] was 41.3%, the Activity (Bel-7402 [17]) was 37.51% and the viability at 0.5 µM (Bel-7402 [18]) was 50.7%. It also gave an Activity (Bel-7402 [19]) of 1.23%, an Activity (Bel-7402 [20]) of 2.12% and an IC50 [21] of 500 nM. For the same molecule, the Activity [22] was 43.6%, the Activity (Bel-7402 [23]) was 1.29% and the Activity [24] was 52%. It also gave an IC50 (K562) of 1120 nM, an Activity (Bel-7402 [25]) of 1.11% and an IC50 (SW-620) of 1960 nM. It also gave an Activity (Bel-7402 [26]) of 10.77%, an IC50 [27] of 4030 nM and an Activity (Bel-7402 [28]) of 10.53%.

With N[C@@H](Cc1ccc(N(CCCl)CCCl)cc1)C(=O)O [MELPHALAN] the IC50 (MGC-803) was 36900 nM, the IC50 [1] was 24800 nM and the IC50 (MCF7) was 19600 nM. The IC50 (K562) was 33400 nM.
